{"source": "ChEMBL document CHEMBL3045839", "about": "“Curcumin, a known phenolic from Curcuma longa, attenuates the virulence of Pseudomonas aeruginosa PAO1 in whole plant and animal pathogenicity models” (2008)", "key": {"Pseudomonas aeruginosa [1]": {"tested_on": "Pseudomonas aeruginosa", "test": "Inhibition of biofilm formation of Pseudomonas aeruginosa PAO1 at 2 to 3 ug/mL by confocal scanning laser microscopy", "type": "functional, organism-based", "outline": "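PAO1 grown on two-well Permanox slides with curcumin 2–3 µg/mL. Stained with a LIVE/DEAD BacLight kit (SYTO 9/propidium iodide) 48 h postinoculation and imaged by confocal laser scanning microscopy with a 10× objective. Repeated twice, three replicates each.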"}, "Pseudomonas aeruginosa [2]": {"tested_on": "Pseudomonas aeruginosa", "test": "Inhibition of biofilm formation of Pseudomonas aeruginosa PAO1 at 1.5 to 3 ug/mL by crystal violet staining method", "type": "functional, organism-based", "outline": "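Static biofilm in polypropylene tubes with LB containing curcumin 1.5–3.0 µg/mL from the start of incubation; ethanol equalized across tubes. Crystal violet staining, ethanol solubilization, OD read. Three replicates.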"}, "Pseudomonas aeruginosa [3]": {"tested_on": "Pseudomonas aeruginosa", "test": "Growth inhibition of Pseudomonas aeruginosa PAO1 planktonic forms", "type": "functional", "outline": "(§1)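 PAO1 grown in LB with curcumin 0.5–30.0 µg/mL from an initial OD600 of 0.02; compound predissolved in ethanol, final solvent ≤0.02% v/v. OD600 read every 5 h up to 25 h; colony counts taken. n = 6, standard error.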"}, "Pseudomonas aeruginosa [4]": {"tested_on": "Pseudomonas aeruginosa", "test": "Growth inhibition of Pseudomonas aeruginosa PAO1 planktonic forms at >5 ug/mL", "type": "functional, organism-based", "outline": "as §1"}, "Pseudomonas aeruginosa [5]": {"tested_on": "Pseudomonas aeruginosa", "test": "Down regulation of rhlA expression in Pseudomonas aeruginosa PAO1 at 3 ug/mL by microarray gene expression analysis", "type": "functional, organism-based", "outline": "(§2)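 PAO1 grown in triplicate in LB with curcumin 3 µg/mL, starting at OD600 ~0.02, at 37 °C and 200 rpm for 10 h (~2 OD600). RNA was isolated from 5 mL of culture, and 10 µg was amplified for microarray expression analysis.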"}, "Pseudomonas aeruginosa [6]": {"tested_on": "Pseudomonas aeruginosa", "test": "Down regulation of lasI expression in Pseudomonas aeruginosa PAO1 at 3 ug/mL by microarray gene expression analysis", "type": "functional, organism-based", "outline": "as §2"}, "Pseudomonas aeruginosa [7]": {"tested_on": "Pseudomonas aeruginosa", "test": "Down regulation of virulence factor production in Pseudomonas aeruginosa PAO1 assessed as reduction in elastase production at 1 to 5 ug/mL relative to untreated control", "type": "functional", "outline": "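Culture grown with or without curcumin for 24 h at 37 °C in PTSB (5% peptone, 0.25% tryptic soy broth). Filtered supernatant was added to elastin-congo red in 10 mM Na2HPO4, pH 7, and shaken for 4 h at 37 °C. After centrifugation, OD495 was read and normalised to cell density.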"}, "Pseudomonas aeruginosa [8]": {"tested_on": "Pseudomonas aeruginosa", "test": "Down regulation of virulence factor production in Pseudomonas aeruginosa PAO1 assessed as reduction in protease production at 1 to 5 ug/mL relative to untreated control", "type": "functional", "outline": "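Culture grown with or without curcumin for 24 h at 37 °C in PTSB (5% peptone, 0.25% tryptic soy broth). Filtered supernatant was incubated with 0.8% azocasein in 50 mM K2HPO4, pH 7, for 3 h at 25 °C. The reaction was stopped with 1.5 M HCl, kept on ice 30 min and centrifuged. NaOH was added, OD440 read and normalised to cell density.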"}, "Pseudomonas aeruginosa [9]": {"tested_on": "Pseudomonas aeruginosa", "test": "Down regulation of virulence factor production in Pseudomonas aeruginosa PAO1 assessed as reduction in pyocyanin production at 1.5 to 3 ug/mL", "type": "functional", "parameters": "scale not given: the % may be the effect or the level left", "outline": "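PAO1 grown in LB with or without curcumin (1.5–3 µg mL-1) and harvested. Pyocyanin was extracted and estimated by the Mahajan-Miklos method, then normalised against live cell numbers.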"}, "Pseudomonas aeruginosa [10]": {"tested_on": "Pseudomonas aeruginosa", "test": "Down regulation of phzD expression in Pseudomonas aeruginosa PAO1 at 3 ug/mL by microarray gene expression analysis", "type": "functional, organism-based", "outline": "as §2"}, "Pseudomonas aeruginosa [11]": {"tested_on": "Pseudomonas aeruginosa", "test": "Effect on QS system related genes in Pseudomonas aeruginosa PAO1 at 3 ug/mL by microarray gene expression analysis", "type": "functional, organism-based", "outline": "as §2"}, "Pseudomonas aeruginosa [12]": {"tested_on": "Pseudomonas aeruginosa", "test": "Antimicrobial activity against Pseudomonas aeruginosa PAO1 infected in Arabidopsis thaliana Col-0 assessed as change in bacterial count in presence of AHL/3-oxo-HSL", "type": "functional, organism-based", "outline": "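Col-0 seedlings in liquid MS medium inoculated with PAO1 (OD600 0.02–0.04, ~2.8 × 10^8 cells/mL) plus curcumin 3.0 µg/mL, with or without exogenous AHL/3-oxo-HSL. Roots harvested after 7 days; bacteria enumerated as CFU per gram fresh weight. Triplicate experiments.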"}, "Pseudomonas aeruginosa [13]": {"tested_on": "Pseudomonas aeruginosa", "test": "Antimicrobial activity against Pseudomonas aeruginosa PAO1 infected in Arabidopsis thaliana Col-0 assessed as inhibition of biofilm formation in roots at 3 ug/mL measured 7 days post dose", "type": "functional, organism-based", "outline": "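Ten-day-old Col-0 plants in 2 mL liquid MS medium were inoculated with PAO1 (OD600 0.02–0.04) with curcumin 3.0 µg/mL added alongside the bacteria. Root-surface biofilm was imaged by confocal microscopy after BacLight live/dead staining.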"}, "Pseudomonas aeruginosa [14]": {"tested_on": "Pseudomonas aeruginosa", "test": "Antimicrobial activity against Pseudomonas aeruginosa PAO1 infected in Arabidopsis thaliana Col-0 assessed as protection against infection of roots at 3 ug/mL measured 7 days post dose", "type": "functional, organism-based", "outline": "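In vitro root pathogenicity: ten-day-old Col-0 plants (n = 20 per treatment) in 2 mL liquid MS medium were inoculated with PAO1 at OD600 0.02–0.04 (~2.8 × 10^8 cells/mL), with curcumin 3.0 µg/mL added together with the bacteria. A non-inoculated control was kept. Plant mortality was recorded 7 days after inoculation; triplicate experiments.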"}, "Pseudomonas aeruginosa [15]": {"tested_on": "Pseudomonas aeruginosa", "test": "Down regulation of QS system in Pseudomonas aeruginosa PAO1 assessed as reduction in total homoserine lactone production at 5 ug/mL by HPLC relative to untreated control", "type": "functional"}, "Pseudomonas aeruginosa [16]": {"tested_on": "Pseudomonas aeruginosa", "test": "Down regulation of QS system in Pseudomonas aeruginosa PAO1 assessed as reduction in C4-HSL production at 1 ug/mL by HPLC", "type": "functional", "parameters": "scale not given: the % may be the effect or the level left"}, "Pseudomonas aeruginosa [17]": {"tested_on": "Pseudomonas aeruginosa", "test": "Down regulation of QS system in Pseudomonas aeruginosa PAO1 assessed as reduction in 3-oxo-C12-HSL production at 1 ug/mL by HPLC", "type": "functional", "parameters": "scale not given: the % may be the effect or the level left"}}, "note": "The source made the active and inactive calls. No cut-off for these calls is given here."}
{"compound": "COc1cc(/C=C/C(=O)CC(=O)/C=C/c2ccc(O)c(OC)c2)ccc1O", "note": "[CURCUMIN]", "values": [{"measurement": "inhibition", "setting": "Pseudomonas aeruginosa [1]", "value": "Active"}, {"measurement": "inhibition", "setting": "Pseudomonas aeruginosa [2]", "value": "Active"}, {"measurement": "MIC", "setting": "Pseudomonas aeruginosa [3]", "value": 30, "unit": "µg/mL"}, {"measurement": "growth inhibition (GI)", "setting": "Pseudomonas aeruginosa [4]", "value": "inactive"}, {"measurement": "Activity", "setting": "Pseudomonas aeruginosa [5]", "value": "Active"}, {"measurement": "Activity", "setting": "Pseudomonas aeruginosa [6]", "value": "Active"}, {"measurement": "fold change (FC)", "setting": "Pseudomonas aeruginosa [7]", "value": 2}, {"measurement": "fold change (FC)", "setting": "Pseudomonas aeruginosa [8]", "value": 2}, {"measurement": "Activity", "setting": "Pseudomonas aeruginosa [9]", "value": 60, "unit": "%"}, {"measurement": "Activity", "setting": "Pseudomonas aeruginosa [10]", "value": "Active"}, {"measurement": "Activity", "setting": "Pseudomonas aeruginosa [11]", "value": "Active"}, {"measurement": "Activity", "setting": "Pseudomonas aeruginosa [12]", "value": "inactive"}, {"measurement": "inhibition", "setting": "Pseudomonas aeruginosa [13]", "value": "Active"}, {"measurement": "inhibition", "setting": "Pseudomonas aeruginosa [14]", "value": "Active"}, {"measurement": "fold change (FC)", "setting": "Pseudomonas aeruginosa [15]", "value": 3}, {"measurement": "Activity", "setting": "Pseudomonas aeruginosa [16]", "value": ">2", "unit": "%"}, {"measurement": "Activity", "setting": "Pseudomonas aeruginosa [17]", "value": 25, "unit": "%"}]}
